{"source": "PubChem BioAssay AID651651", "about": "(Broad Institute, 2012)", "note": "Activity calls are given as the source filed them.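 Rule for the calls: active = signal-lowering compounds whose fitted half-effect concentration is no more than twice the top tested dose; inconclusive = flat curve with 30 to 70% inhibition, or poor fit; inactive = the rest.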"}
{"test": "quencher artefacts in RAD54 branch migration readout – biochemical, Cy5 label, cherry-picked samples, artefact control for RAD54 inhibitor project, dose response (AID 651651)", "settings": "Cy5 DNA fluorescence quench counter-screen; series mostly up to 50 µM", "procedure,_shortened": "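Test system: human RAD54 enzyme; Amount: 30 nM RAD54 in the enzyme mix; Medium: 25 mM Tris pH 7.5, 3 mM MgCl2, 2 mM ATP; Measured by: Cy5 fluorescence; Times: 60 min reaction at room temperature after substrate addition; Doses: pinned compound dose series, 10 mM stock solutions.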"}
{"smiles": "O=C(NC1CCC1)[C@@H]1[C@@H](CO)[C@@H]2Cn3c(ccc(-c4ccc(F)cc4)c3=O)[C@@H]2N1Cc1ccccn1", "outcome": "inactive"}
{"smiles": "COc1ccc(S(=O)(=O)N(C)C[C@@H]2Oc3ccc(NC(=O)NC(C)C)cc3CC(=O)N([C@@H](C)CO)C[C@@H]2C)cc1", "outcome": "inactive"}
{"smiles": "C[C@@H]1CN([C@H](C)CO)C(=O)c2cc(NC(=O)Nc3ccc4c(c3)OCO4)ccc2O[C@H]1CN(C)Cc1ccc2c(c1)OCO2", "outcome": "inactive"}
{"smiles": "CO[C@@H]1CN(C)C(=O)c2ccc(NC(C)=O)cc2OC[C@@H](C)N(C(=O)c2ccccn2)C[C@H]1C", "outcome": "inactive"}
{"smiles": "CN(C)CC(=O)Nc1ccc2c(c1)[C@@H]1C[C@H](CC(=O)NC3CCCCC3)O[C@@H](CO)[C@@H]1O2", "outcome": "inactive"}
{"smiles": "CN(C)c1ccc2c(c1)[C@@H]1C[C@@H](CC(=O)NCc3cc(F)ccc3F)O[C@H](CO)[C@@H]1O2", "outcome": "inactive"}
{"smiles": "C[C@@H]1CN([C@@H](C)CO)C(=O)c2cc(C3=CCCC3)cnc2O[C@@H]1CN(C)C(=O)Nc1ccc(F)cc1", "outcome": "inactive"}
{"smiles": "CN1CCN(C(=O)C[C@H]2C[C@@H]3c4cc(NC(=O)Cc5ccncc5)ccc4O[C@@H]3[C@@H](CO)O2)CC1", "outcome": "inactive"}
{"smiles": "O=C(C[C@@H]1C[C@H]2c3cc(NC(=O)CC4CC4)ccc3O[C@H]2[C@@H](CO)O1)NCc1ccc(Cl)cc1", "outcome": "inactive"}
{"smiles": "COc1ccc(-c2ccc3c(c2)O[C@H](CN(C)C(C)=O)[C@H](C)CN([C@@H](C)CO)S3(=O)=O)cc1", "outcome": "inactive"}
{"smiles": "Cc1noc(C)c1NC(=O)Nc1ccc2c(c1)C(=O)N([C@H](C)CO)C[C@H](C)[C@H](CN(C)S(C)(=O)=O)OCCCC[C@H](C)O2", "outcome": "inactive"}
{"smiles": "COc1ccc(CN(C)C[C@@H]2Oc3ccc(NC(=O)Nc4c(C)noc4C)cc3C(=O)N([C@H](C)CO)C[C@H]2C)cc1", "outcome": "inactive"}
{"smiles": "Cc1ccc(S(=O)(=O)N(C)C[C@@H]2Oc3ccc(NC(=O)NC(C)C)cc3C(=O)N([C@H](C)CO)C[C@H]2C)cc1", "outcome": "inactive"}
{"smiles": "C[C@H]1CN([C@@H](C)CO)C(=O)Cc2cc(NC(=O)Nc3cccc4ccccc34)ccc2O[C@H]1CN(C)S(=O)(=O)c1ccc(F)cc1", "outcome": "inactive"}
{"smiles": "CO[C@@H]1CN(C)C(=O)c2cc(NC(C)=O)ccc2OC[C@H](C)N(Cc2ccccc2C(=O)O)C[C@@H]1C", "outcome": "inactive"}
{"smiles": "COc1ccc(S(=O)(=O)N(C)C[C@@H]2Oc3ccc(NC(=O)Nc4c(C)noc4C)cc3CC(=O)N([C@@H](C)CO)C[C@@H]2C)cc1", "outcome": "inactive"}
{"smiles": "COc1ccc(CN(C)C[C@@H]2Oc3ccc(NC(=O)Nc4ccc(OC)cc4)cc3C(=O)N([C@@H](C)CO)C[C@H]2C)cc1", "outcome": "inactive"}
{"smiles": "COc1ccc(S(=O)(=O)N(C)C[C@@H]2Oc3ccc(NC(=O)Nc4ccc5c(c4)OCO5)cc3C(=O)N([C@H](C)CO)C[C@H]2C)cc1", "outcome": "inactive"}
{"smiles": "COc1ccc(CN(C)C[C@@H]2Oc3ccc(NC(=O)NC4CCCCC4)cc3C(=O)N([C@@H](C)CO)C[C@H]2C)cc1", "outcome": "inactive"}
{"smiles": "Cc1cc(C(=O)Nc2cccc3c2O[C@H](CN(C)Cc2ccc(C(F)(F)F)cc2)[C@@H](C)CN([C@H](C)CO)C3=O)n(C)n1", "outcome": "inactive"}
{"smiles": "COc1ccc(CN(C)C[C@@H]2Oc3ccc(NC(=O)Nc4ccc(F)cc4)cc3C(=O)N([C@H](C)CO)C[C@H]2C)cc1", "outcome": "inactive"}
{"smiles": "COc1ccc(NC(=O)Nc2ccc3c(c2)CC(=O)N([C@H](C)CO)C[C@H](C)[C@H](CN(C)S(=O)(=O)c2ccc(OC)cc2)O3)cc1", "outcome": "inactive"}
{"smiles": "CN(C)c1ccc2c(c1)[C@@H]1C[C@@H](CC(=O)NCCN3CCCCC3)O[C@H](CO)[C@@H]1O2", "outcome": "inactive"}
{"smiles": "COc1ccc(S(=O)(=O)N(C)C[C@@H]2Oc3ccc(NC(=O)Nc4ccccc4)cc3CC(=O)N([C@@H](C)CO)C[C@@H]2C)cc1", "outcome": "inactive"}
{"smiles": "COc1ccc(S(=O)(=O)N(C)C[C@@H]2Oc3ccc(NC(=O)Nc4ccc(C(F)(F)F)cc4)cc3C(=O)N([C@H](C)CO)C[C@H]2C)cc1", "outcome": "inactive"}
{"smiles": "Cc1noc(C)c1NC(=O)Nc1ccc2c(c1)C(=O)N([C@@H](C)CO)C[C@H](C)[C@@H](CN(C)S(C)(=O)=O)OCCCC[C@@H](C)O2", "outcome": "inactive"}
{"smiles": "CN(C)c1ccc2c(c1)[C@H]1C[C@H](CC(=O)NCCN3CCCCC3)O[C@@H](CO)[C@H]1O2", "outcome": "inactive"}
{"smiles": "COc1ccc(CN(C)C[C@@H]2Oc3ccc(NC(=O)NC(C)C)cc3C(=O)N([C@H](C)CO)C[C@H]2C)cc1", "outcome": "inactive"}
{"smiles": "COc1cccc(S(=O)(=O)N2CCCCN3[C@@H](CO)[C@H](c4ccc(C#CCC(C)C)cc4)[C@@H]3C2)c1", "outcome": "inactive"}
